Results: ChEMBL document CHEMBL5724801, “EUbOPEN Chemogenomics Library - Multiplex” (2024)
Several values for one entry are separate records, joined by “and”; a condition that tells them apart may be missing. Equal values may be shown once.

System: Fibroblast
Experiment: Multiplex assay against human fibroblast
Format: toxicity, cell-based
Summary of the method: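 Values for tubulin, mitochondrial-mass and membrane-permeability phenotypes are per cents of cells with healthy nuclei. These cells were identified by CellPathfinder machine-learning gating of live cells that had been stained at seeding with Hoechst33342, BioTracker Green Microtubule Cytoskeleton Dye, MitoTracker Red and Annexin V Alexa Fluor 680 and imaged on a CQ1 microscope at 37°C and 5% CO2 after compound addition. The gating first set Hoechst high-intensity objects apart from normal cells, then split normal cells into healthy, pyknosed or fragmented nuclei, and pyknosed cells into mitotic or apoptotic.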

[1] = 12 h, 1 µM, compound concentration 1 uM
[2] = 12 h, 10 µM, compound concentration 10 uM
[3] = 24 h, 1 µM, compound concentration 1 uM
[4] = 24 h, 10 µM, compound concentration 10 uM
[5] = 48 h, 1 µM, compound concentration 1 uM
[6] = 48 h, 10 µM, compound concentration 10 uM

## Cc1ccc(-c2c(C(=O)CF)n(CCCO)c3ncnc(N)c23)cc1
[1]
  Population Apoptotic (%): 36% and 12.9%
  Population Fragmented Nuclei (%): 17.65% and 9.49%
  Population Healthy Nuclei (%): 63.97% and 78.26%
  Population Hoechst High Intensity Objects (%): 0%
  Population Membrane Permeable-Phenotype (%): 1.15% and 2.53%
  Population Mitochondria Different-Phenotype (%): 9.2% and 6.06%
  Population Mitotic Cells (%): 64% and 87.1%
  Population Normal (%): 100%
  Population Pyknosed Nuclei (%): 18.38% and 12.25%
  Population Tubulin-Different-Phenotype (%): 13.79% and 12.12%
  Total Cell Count: 136 and 253
[2]
  Population Apoptotic (%): 6.98% and 18.18%
  Population Fragmented Nuclei (%): 10.16% and 6%
  Population Healthy Nuclei (%): 66.84% and 77.5%
  Population Hoechst High Intensity Objects (%): 0%
  Population Membrane Permeable-Phenotype (%): 4% and 4.52%
  Population Mitochondria Different-Phenotype (%): 8% and 11.61%
  Population Mitotic Cells (%): 93.02% and 81.82%
  Population Normal (%): 100%
  Population Pyknosed Nuclei (%): 22.99% and 16.5%
  Population Tubulin-Different-Phenotype (%): 19.2% and 29.03%
  Total Cell Count: 187 and 200
[3]
  Population Apoptotic (%): 12.12% and 12%
  Population Healthy Nuclei (%): 62.58% and 87.98%
  Population Hoechst High Intensity Objects (%): 0%
  Population Membrane Permeable-Phenotype (%): 6.86% and 1.32%
  Population Mitochondria Different-Phenotype (%): 2.94% and 5.29%
  Population Mitotic Cells (%): 87.88% and 88%
  Population Normal (%): 100%
  Population Pyknosed Nuclei (%): 20.25% and 9.69%
  Population Tubulin-Different-Phenotype (%): 14.71% and 10.57%
  Total Cell Count: 163 and 258
[4]
  Population Apoptotic (%): 9.3% and 10%
  Population Fragmented Nuclei (%): 8.8% and 4.95%
  Population Healthy Nuclei (%): 71.3% and 85.15%
  Population Hoechst High Intensity Objects (%): 0%
  Population Membrane Permeable-Phenotype (%): 8.44% and 2.33%
  Population Mitochondria Different-Phenotype (%): 4.55% and 5.81%
  Population Mitotic Cells (%): 90.7% and 90%
  Population Normal (%): 100%
  Population Pyknosed Nuclei (%): 19.91% and 9.9%
  Population Tubulin-Different-Phenotype (%): 23.38% and 29.07%
  Total Cell Count: 216 and 202
[5]
  Population Apoptotic (%): 26.67% and 20%
  Population Healthy Nuclei (%): 73.05% and 89.29%
  Population Hoechst High Intensity Objects (%): 0%
  Population Membrane Permeable-Phenotype (%): 1.64% and 1.78%
  Population Mitotic Cells (%): 73.33% and 80%
  Population Normal (%): 100%
  Population Pyknosed Nuclei (%): 8.98% and 7.94%
  Population Tubulin-Different-Phenotype (%): 7.38% and 16.44%
  Total Cell Count: 167 and 252
[6]
  Population Apoptotic (%): 9.09% and 27.27%
  Population Fragmented Nuclei (%): 7.76% and 9.13%
  Population Healthy Nuclei (%): 87.21% and 80.29%
  Population Hoechst High Intensity Objects (%): 0%
  Population Membrane Permeable-Phenotype (%): 1.57% and 0.6%
  Population Mitochondria Different-Phenotype (%): 8.9% and 2.4%
  Population Mitotic Cells (%): 90.91% and 72.73%
  Population Normal (%): 100%
  Population Pyknosed Nuclei (%): 5.02% and 10.58%
  Population Tubulin-Different-Phenotype (%): 9.42% and 27.54%
  Total Cell Count: 219 and 208

## CCOC(=O)c1c(/C(C#N)=C\N)c2ccc(Cl)c(Cl)c2n1C
[1]
  Population Fragmented Nuclei (%): 11.86% and 4.52%
  Population Healthy Nuclei (%): 64.41% and 76.92%
  Population Hoechst High Intensity Objects (%): 0%
  Population Membrane Permeable-Phenotype (%): 0% and 2.94%
  Population Mitochondria Different-Phenotype (%): 11.84% and 14.71%
  Population Mitotic Cells (%): 96.43% and 85.37%
  Population Normal (%): 100%
  Population Pyknosed Nuclei (%): 23.73% and 18.55%
  Population Tubulin-Different-Phenotype (%): 10.53% and 18.82%
  Total Cell Count: 118 and 221
[2]
  Population Apoptotic (%): 24.32% and 12.77%
  Population Fragmented Nuclei (%): 10.92% and 3.83%
  Population Healthy Nuclei (%): 67.82% and 76.17%
  Population Hoechst High Intensity Objects (%): 0%
  Population Membrane Permeable-Phenotype (%): 4.24% and 1.12%
  Population Mitochondria Different-Phenotype (%): 3.39% and 7.82%
  Population Mitotic Cells (%): 75.68% and 87.23%
  Population Normal (%): 100%
  Population Pyknosed Nuclei (%): 21.26% and 20%
  Population Tubulin-Different-Phenotype (%): 15.25% and 16.2%
  Total Cell Count: 174 and 235
[3]
  Population Apoptotic (%): 0% and 20.83%
  Population Fragmented Nuclei (%): 7.25% and 3.83%
  Population Healthy Nuclei (%): 72.46% and 85.96%
  Population Hoechst High Intensity Objects (%): 0%
  Population Membrane Permeable-Phenotype (%): 4% and 1.98%
  Population Mitochondria Different-Phenotype (%): 3% and 6.93%
  Population Mitotic Cells (%): 100% and 79.17%
  Population Normal (%): 100%
  Population Pyknosed Nuclei (%): 20.29% and 10.21%
  Population Tubulin-Different-Phenotype (%): 11% and 18.81%
  Total Cell Count: 138 and 235
[4]
  Population Apoptotic (%): 14.81% and 20.59%
  Population Fragmented Nuclei (%): 8.02% and 1.27%
  Population Healthy Nuclei (%): 77.54% and 84.39%
  Population Hoechst High Intensity Objects (%): 0%
  Population Membrane Permeable-Phenotype (%): 3.45% and 2.5%
  Population Mitochondria Different-Phenotype (%): 4.14% and 7%
  Population Mitotic Cells (%): 85.19% and 79.41%
  Population Normal (%): 100%
  Population Pyknosed Nuclei (%): 14.44% and 14.35%
  Population Tubulin-Different-Phenotype (%): 11.03% and 18.5%
  Total Cell Count: 187 and 237
[5]
  Population Apoptotic (%): 40% and 25%
  Population Fragmented Nuclei (%): 12.18% and 3.67%
  Population Healthy Nuclei (%): 84.62% and 91.43%
  Population Hoechst High Intensity Objects (%): 0%
  Population Membrane Permeable-Phenotype (%): 0% and 2.68%
  Population Mitotic Cells (%): 60% and 75%
  Population Normal (%): 100%
  Population Pyknosed Nuclei (%): 3.21% and 4.9%
  Population Tubulin-Different-Phenotype (%): 7.58% and 20.98%
  Total Cell Count: 156 and 245
[6]
  Population Apoptotic (%): 44.44% and 21.05%
  Population Fragmented Nuclei (%): 8.78% and 2.61%
  Population Healthy Nuclei (%): 86.83% and 89.13%
  Population Hoechst High Intensity Objects (%): 0%
  Population Membrane Permeable-Phenotype (%): 0.56% and 2.93%
  Population Mitochondria Different-Phenotype (%): 11.24% and 1.95%
  Population Mitotic Cells (%): 55.56% and 78.95%
  Population Normal (%): 100%
  Population Pyknosed Nuclei (%): 4.39% and 8.26%
  Total Cell Count: 205 and 230

## CCC(=N\O)/C(C)=C/c1ccc(F)cc1 [A-079]
[1]
  Population Apoptotic (%): 15.91% and 23.08%
  Population Fragmented Nuclei (%): 8.18% and 2.86%
  Population Healthy Nuclei (%): 71.82% and 82.29%
  Population Hoechst High Intensity Objects (%): 0%
  Population Membrane Permeable-Phenotype (%): 3.16% and 4.86%
  Population Mitochondria Different-Phenotype (%): 3.16% and 9.72%
  Population Mitotic Cells (%): 84.09% and 76.92%
  Population Normal (%): 100%
  Population Pyknosed Nuclei (%): 20% and 14.86%
  Population Tubulin-Different-Phenotype (%): 10.13% and 14.58%
  Total Cell Count: 220 and 175
[2]
  Population Apoptotic (%): 11.32% and 27.78%
  Population Fragmented Nuclei (%): 6.99% and 5.71%
  Population Healthy Nuclei (%): 64.52% and 81.43%
  Population Hoechst High Intensity Objects (%): 0%
  Population Membrane Permeable-Phenotype (%): 5.83% and 7.02%
  Population Mitochondria Different-Phenotype (%): 5% and 9.65%
  Population Mitotic Cells (%): 88.68% and 72.22%
  Population Normal (%): 100%
  Population Pyknosed Nuclei (%): 28.49% and 12.86%
  Population Tubulin-Different-Phenotype (%): 13.33% and 21.93%
  Total Cell Count: 186 and 140
[3]
  Population Apoptotic (%): 15.15% and 10.53%
  Population Fragmented Nuclei (%): 10% and 1.7%
  Population Healthy Nuclei (%): 75.65% and 87.5%
  Population Hoechst High Intensity Objects (%): 0%
  Population Membrane Permeable-Phenotype (%): 2.3% and 3.25%
  Population Mitochondria Different-Phenotype (%): 2.87% and 6.49%
  Population Mitotic Cells (%): 84.85% and 89.47%
  Population Normal (%): 100%
  Population Pyknosed Nuclei (%): 14.35% and 10.8%
  Population Tubulin-Different-Phenotype (%): 10.92% and 9.74%
  Total Cell Count: 230 and 176
[4]
  Population Apoptotic (%): 17.14% and 20.83%
  Population Fragmented Nuclei (%): 8.85% and 6.62%
  Population Healthy Nuclei (%): 72.92% and 77.48%
  Population Hoechst High Intensity Objects (%): 0%
  Population Membrane Permeable-Phenotype (%): 10.71% and 3.42%
  Population Mitochondria Different-Phenotype (%): 7.86% and 4.27%
  Population Mitotic Cells (%): 82.86% and 79.17%
  Population Normal (%): 100%
  Population Pyknosed Nuclei (%): 18.23% and 15.89%
  Population Tubulin-Different-Phenotype (%): 19.29% and 19.66%
  Total Cell Count: 192 and 151
[5]
  Population Apoptotic (%): 46.15% and 36.36%
  Population Fragmented Nuclei (%): 10.24% and 4.69%
  Population Healthy Nuclei (%): 84.65% and 89.58%
  Population Hoechst High Intensity Objects (%): 0%
  Population Membrane Permeable-Phenotype (%): 0.47% and 4.65%
  Population Mitotic Cells (%): 53.85% and 63.64%
  Population Normal (%): 100%
  Population Pyknosed Nuclei (%): 5.12% and 5.73%
  Total Cell Count: 254 and 192
[6]
  Population Apoptotic (%): 20% and 36.36%
  Population Fragmented Nuclei (%): 12.33% and 5.62%
  Population Healthy Nuclei (%): 80.82% and 87.5%
  Population Hoechst High Intensity Objects (%): 0%
  Population Membrane Permeable-Phenotype (%): 1.69% and 6.43%
  Population Mitotic Cells (%): 80% and 63.64%
  Population Normal (%): 100%
  Population Pyknosed Nuclei (%): 6.85% and 6.88%
  Population Tubulin-Different-Phenotype (%): 6.78% and 17.86%
  Total Cell Count: 219 and 160
